Results on one protein are retold here after ChEMBL document CHEMBL1240399.

By kcat/Km is commonly meant the turnover number divided by the Michaelis constant. As a reminder, the Km is the substrate concentration at which the rate is half of its maximum. One may read the kcat as the maximal rate divided by the concentration of active sites.

Substrate in data set [1]: CO/N=C(\C(=O)N[C@@H]1C(=O)N2C(C(=O)O)=C(COC(C)=O)CS[C@H]12)c1csc(N)n1
Nature of the data set: (§1) Ratio of Kcat/Km for Pseudomonas aeruginosa GES-13 beta lactamase assessed as hydrolysis by spectrometry. In short, it runs like this:
(§2)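 GES-13 expressed in E. coli(pB-ges13), released by sonication in 20 mM Tris pH 8.0, purified by Q-Sepharose (0–1 M NaCl gradient) then S-Sepharose after dialysis against 20 mM MES pH 6.0 (eluted 400–500 mM NaCl); >95% pure by SDS-PAGE. Hydrolysis of penicillin G, nitrocefin, cephalothin, cefotaxime, ceftazidime, aztreonam and imipenem followed spectrophotometrically; kinetic parameters derived.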

Substrate in data set [2]: C[C@H]1[C@H](NC(=O)/C(=N\OC(C)(C)C(=O)O)c2csc(N)n2)C(=O)N1S(=O)(=O)O
The data set is described as §1. The essentials:
as §2

Substrate in data set [3]: CC(=O)OCC1=C(C(=O)O)N2C(=O)[C@@H](NC(=O)Cc3cccs3)[C@H]2SC1
Described as §1. The essentials:
as §2

Substrate in data set [4]: O=C(Cc1cccs1)N[C@@H]1C(=O)N2C(C(=O)O)=C(/C=C/c3ccc([N+](=O)[O-])cc3[N+](=O)[O-])CS[C@H]12
The data set is described as §1. In short, it runs like this: as §2

Substrate in data set [5]: CC1(C)S[C@@H]2[C@H](NC(=O)Cc3ccccc3)C(=O)N2[C@H]1C(=O)O
The data set is described as §1. In short, it runs like this:
as §2

Substrate in data set [6]: CC(C)(O/N=C(\C(=O)N[C@@H]1C(=O)N2C(C(=O)[O-])=C(C[n+]3ccccc3)CS[C@H]12)c1csc(N)n1)C(=O)O
The description is as §1. The essentials: as §2

Substrate in data set [7]: CO/N=C(\C(=O)N[C@@H]1C(=O)N2C(C(=O)O)=C(COC(C)=O)CS[C@H]12)c1csc(N)n1
Put plainly: (§3) Activity of Pseudomonas aeruginosa GES-13 beta lactamase assessed as hydrolysis by spectrometry. In short, it runs like this: as §2

Substrate in data set [8]: C[C@H]1[C@H](NC(=O)/C(=N\OC(C)(C)C(=O)O)c2csc(N)n2)C(=O)N1S(=O)(=O)O
The data set is described as §3. The essentials: as §2

Substrate in data set [9]: O=C(Cc1cccs1)N[C@@H]1C(=O)N2C(C(=O)O)=C(/C=C/c3ccc([N+](=O)[O-])cc3[N+](=O)[O-])CS[C@H]12
The description is as §3. In short, it runs like this: as §2

Substrate in data set [10]: CC1(C)S[C@@H]2[C@H](NC(=O)Cc3ccccc3)C(=O)N2[C@H]1C(=O)O
The data set is described as §3. In short, it runs like this: as §2

Substrate in data set [11]: C[C@@H](O)[C@H]1C(=O)N2C(C(=O)O)=C(SCCNC=N)C[C@H]12
The data set is described as §3. The essentials: as §2

Substrate in data set [12]: CC(C)(O/N=C(\C(=O)N[C@@H]1C(=O)N2C(C(=O)[O-])=C(C[n+]3ccccc3)CS[C@H]12)c1csc(N)n1)C(=O)O
The data set is described as §3. The essentials:
as §2

B1: Beta-lactamase GES-13 (Pseudomonas aeruginosa), D1MIX9 (protein)
chain: MRFIHALLLAGIAHSAYASEKLTFKTDLEKLEREKAAQIGVAIVDPQGEIVAGHRMAQRFAMCSTFKFPLAALVFERIDSGTERGDRKLSYGPDMIVKWSPATERFLASGHMTVLEAAQAAVQLSDNGATNLLLREIGGPAAMTQYFRKIGDSVSRLDRKEPEMNDNTPGDLRDTTTPIAMARTVAKVLYGGALTSTSTHTIERWLIGNQTGDATLRAGFPKDWVVGEKTGTCANGGRNDIGFFKAQERDYAVAVYTTAPKLSAVERDELVASVGQVITQLILSTDK
Consider B1, for which the kcat/Km in data set [1] came to 1.09e+06 M⁻¹ s⁻¹; in [2], 90000 M⁻¹ s⁻¹; in data set [3], 100000 M⁻¹ s⁻¹; in data set [4], 150000 M⁻¹ s⁻¹; in data set [5], 100000 M⁻¹ s⁻¹; in data set [6] it was 130000 M⁻¹ s⁻¹. Moreover, the Km in data set [7] was determined as 63 µM; in data set [8], 405 µM; in data set [9], 197 µM; in data set [10], 139 µM; in [12], 229 µM. Moreover, the kcat was 69 s⁻¹ in data set [7]; 35.6 s⁻¹ in [8]; 29.3 s⁻¹ in data set [9]; 13.5 s⁻¹ in data set [10]; less than 0.01 s⁻¹ in data set [11]; 30.4 s⁻¹ in data set [12].
